# The source made the active and inactive calls. The calls are words filed in the database; no cut-off is given here.
# Experiments:
# A549 = assay: Antiproliferative activity against human A549 cells assessed as reduction in cell viability incubated for 72 hrs by MTT assay; format: functional, cell-based; details: A549, 72 h
# Outline: (§1)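 Cells (ATCC) grown in DMEM with 10 FBS, penicillin/streptomycin, 2 mM glutamine, 37 °C, 5 CO2. 5000 cells/well seeded; after 24 h, freshly prepared dilutions at five concentrations (0.01–100 μM) added for 72 h. MTT read-out; absorbance converted to percentage growth by NIH formulas. Two experiments in quadruplicate; IC50 by linear regression.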
# CFPAC-1 = assay: Antiproliferative activity against human CFPAC-1 cells assessed as reduction in cell viability incubated for 72 hrs by MTT assay; format: functional, cell-based; details: Homo sapiens, CFPAC-1, 72 h; read-out: IC50; outline: as §1
# HCT-116 = assay: Antiproliferative activity against human HCT116cells assessed as reduction in cell viability incubated for 72 hrs by MTT assay; format: functional, cell-based; details: HCT-116, 72 h; outline: as §1
# HeLa = assay: Antiproliferative activity against human HeLa cells assessed as reduction in cell viability incubated for 72 hrs by MTT assay; format: functional, cell-based; outline: as §1
# HepG2 = assay: Antiproliferative activity against human HepG2 cells assessed as reduction in cell viability incubated for 72 hrs by MTT assay; format: functional, cell-based; details: HepG2, 72 h; outline: as §1
# MCF7 [1] = assay: Antiproliferative activity against human MCF7 cells assessed as reduction in cell viability incubated for 72 hrs by MTT assay; format: functional, cell-based; details: MCF7, 72 h; outline: as §1
# SW-620 = assay: Antiproliferative activity against human SW620 cells assessed as reduction in cell viability incubated for 72 hrs by MTT assay; format: functional, cell-based; details: SW-620, 72 h; outline: as §1
# HFF = assay: Cytotoxicity against human HFF cells assessed as reduction in cell viability incubated for 72 hrs by MTT assay; format: cell-based; outline: as §1
# Influenza A virus [2] = assay: Antiviral activity against Influenza A virus (A/Ned/378/05(H1N1)) infected in dog MDCK cells assessed as reduction in virus-induced cytopathogenicity incubated for 7 days by microscopic analysis; format: functional, organism-based
# Influenza A virus H3N2 [3] = assay: Antiviral activity against Influenza A virus (A/HK/7/87(H3N2)) infected in dog MDCK cells assessed as reduction in virus-induced cytopathogenicity incubated for 7 days by microscopic analysis; format: functional, organism-based; details: A/Hong Kong/7/1987(H3N2); for EC50: 168 h
# Influenza B virus [4] = assay: Antiviral activity against Influenza B virus (B/Ned/537/05) infected in dog MDCK cells assessed as reduction in virus-induced cytopathogenicity incubated for 7 days by microscopic analysis; format: functional, organism-based; details: for EC50: 168 h
# Influenza A virus [5] = assay: Antiviral activity against Influenza A virus (A/Ned/378/05(H1N1)) infected in dog MDCK cells assessed as reduction in virus-induced cytopathogenicity incubated for 7 days by MTS assay; format: functional, organism-based; details: for EC50: Influenza A virus, A/Ned/378/05(H1N1), MDCK, 168 h
# Influenza A virus H3N2 [6] = assay: Antiviral activity against Influenza A virus (A/HK/7/87(H3N2)) infected in dog MDCK cells assessed as reduction in virus-induced cytopathogenicity incubated for 7 days by MTS assay; format: functional, organism-based; details: A/Hong Kong/7/1987(H3N2); for EC50: 168 h
# Influenza B virus [7] = assay: Antiviral activity against Influenza B virus (B/Ned/537/05) infected in dog MDCK cells assessed as reduction in virus-induced cytopathogenicity incubated for 7 days by MTS assay; format: functional, organism-based; details: for EC50: 168 h
# [8] = Cytotoxicity against dog MDCK cells assessed as minimum cytotoxic concentration by observing alteration in cell morphology incubated for 3 days by microscopic analysis; format: cell-based, Canis lupus familiaris
# MDCK = assay: (§2) Cytotoxicity against dog MDCK cells assessed as reduction in cell viability incubated for 3 days by coulter counter method; format: cell-based, Canis lupus familiaris; details: mdck, 72 h
# MCF7 [9] = assay: Induction of apoptosis in human MCF7 cells assessed as early apoptotic cells at 2 times of cytotoxic IC50 incubated for 24 hrs by annexin V staining based inverted phase contrast fluorescence microscopy (reference value: 0 %); format: functional
# MCF7 [10] = assay: Induction of apoptosis in human MCF7 cells assessed as late apoptotic cells at 2 times of cytotoxic IC50 incubated for 24 hrs by annexin V staining based inverted phase contrast fluorescence microscopy (reference value: […]); format: functional
# MCF7 [11] = assay: Induction of apoptosis in human MCF7 cells assessed as necrotic cells at 2 times of cytotoxic IC50 incubated for 24 hrs by annexin V staining based inverted phase contrast fluorescence microscopy (reference value: 0 %); format: functional
# MCF7 [12] = assay: Induction of apoptosis in human MCF7 cells assessed as early apoptotic cells at 2 times of cytotoxic IC50 incubated for 48 hrs by annexin V staining based inverted phase contrast fluorescence microscopy (reference value: 0 %); format: functional
# MCF7 [13] = assay: Induction of apoptosis in human MCF7 cells assessed as late apoptotic cells at 2 times of cytotoxic IC50 incubated for 48 hrs by annexin V staining based inverted phase contrast fluorescence microscopy (reference value: 10.60 %); format: functional
# MCF7 [14] = assay: Induction of apoptosis in human MCF7 cells assessed as necrotic cells at 2 times of cytotoxic IC50 incubated for 24 hrs by annexin V staining based inverted phase contrast fluorescence microscopy (reference value: 0.84 %); format: functional
# MCF7 [15] = assay: Upregulation of HIF1alpha in human MCF7 cells at cytotoxic IC50 incubated for 24 and 48 hrs by Western blot analysis; format: functional, cell-based
# MCF7 [16] = assay: Downregulation of NOS2 in human MCF7 cells at cytotoxic IC50 incubated for 24 and 48 hrs by Western blot analysis; format: functional, cell-based
# Cytomegalovirus [17] = assay: Antiviral activity against Cytomegalovirus AD169 infected in human HELF cells assessed as reduction in virus-induced cytopathogenicity incubated for 7 days by Giemsa staining based microscopic analysis; format: functional, organism-based; details: Human betaherpesvirus 5, AD169, HELF, 168 h
# Outline: (§3)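 Confluent HEL fibroblasts infected with CMV (Davis or AD-169) at 100 PFU/well for 2 h. Residual virus removed, then medium with graded compound concentrations added (duplicate). Incubated 7 days at 37 °C. Cytopathogenicity scored microscopically after ethanol fixation and Giemsa staining. EC50 read from plots of % cytopathogenicity versus concentration.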
# Cytomegalovirus [18] = assay: Antiviral activity against Cytomegalovirus Davis infected in human HELF cells assessed as reduction in virus-induced cytopathogenicity incubated for 7 days by Giemsa staining based microscopic analysis; format: functional, organism-based; details: Human betaherpesvirus 5, Davis, 168 h; outline: as §3
# Human alphaherpesvirus 3 [19] = assay: Antiviral activity against thymidine kinase deficient Varicella zoster virus infected in human HELF cells assessed as reduction in virus-induced cytopathogenicity incubated for 7 days by Giemsa staining based microscopic analysis; format: functional, organism-based; details: Human alphaherpesvirus 3, HELF, 168 h
# Human alphaherpesvirus 3 [20] = assay: Antiviral activity against thymidine kinase positive Varicella zoster virus infected in human HELF cells assessed as reduction in virus-induced cytopathogenicity incubated for 7 days by Giemsa staining based microscopic analysis; format: functional, organism-based; details: Human alphaherpesvirus 3, HELF, 168 h
# [21] = Cytotoxicity against human HELF cells assessed as minimum cytotoxic concentration by observing alteration in cell morphology incubated for 3 days by microscopic analysis; format: cell-based; details: HELF cells
# Outline: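 Read-out is the minimum cytotoxic concentration (MCC): the lowest compound concentration giving a microscopically detectable change in cell morphology. Measured on confluent human embryonic lung (HEL) fibroblast cultures exposed to a range of compound concentrations.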
# Human alphaherpesvirus 1 [22] = assay: Antiviral activity against Herpes simplex virus 1 KOS infected in human HELF cells assessed as reduction in virus-induced cytopathogenicity incubated for 7 days by microscopic analysis; format: functional, organism-based; details: strain KOS
# Human alphaherpesvirus 2 = assay: Antiviral activity against Herpes simplex virus 2 G infected in human HELF cells assessed as reduction in virus-induced cytopathogenicity incubated for 7 days by microscopic analysis; format: functional, organism-based
# Human alphaherpesvirus 1 [23] = assay: Antiviral activity against Herpes simplex virus 1 TK-KOS-ACV infected in human HELF cells assessed as reduction in virus-induced cytopathogenicity incubated for 7 days by microscopic analysis; format: functional, organism-based
# Human adenovirus 2 = assay: Antiviral activity against Human adenovirus 2 infected in human HELF cells assessed as reduction in virus-induced cytopathogenicity incubated for 7 days by microscopic analysis; format: functional, organism-based
# Human coronavirus 229E = assay: Antiviral activity against Human coronavirus 229E infected in human HELF cells assessed as reduction in virus-induced cytopathogenicity incubated for 7 days by microscopic analysis; format: functional, organism-based
# Coxsackievirus B4 = assay: Antiviral activity against Human coxsackievirus B4 infected in vero cells assessed as reduction in virus-induced cytopathogenicity incubated for 7 days by microscopic analysis; format: functional, organism-based
# Reovirus sp. = assay: Antiviral activity against Reovirus infected in vero cells assessed as reduction in virus-induced cytopathogenicity incubated for 7 days by microscopic analysis; format: functional, organism-based
# Sindbis virus = assay: Antiviral activity against Sindbis virus infected in vero cells assessed as reduction in virus-induced cytopathogenicity incubated for 7 days by microscopic analysis; format: functional, organism-based
# [24] = as §2; format: cell-based, Canis lupus familiaris; details: MDCK cells
smiles,measurement,setting,value
O=C1O[C@H]([C@@H](O)Cn2ccnn2)C(OCc2ccccc2)=C1OCc1ccccc1,IC50,A549,> 100 µM
same,IC50,CFPAC-1,> 100 µM
same,IC50,HCT-116,> 100 µM
same,IC50,HeLa,> 100 µM
same,IC50,HepG2,> 100 µM
same,IC50,MCF7 [1],> 100 µM
same,IC50,SW-620,> 100 µM
same,IC50,HFF,0.61 µM
same,EC50,"Influenza A virus [2]; Influenza A virus, A/Ned/378/05(H1N1), MDCK, 168 h",75 µM
same,EC50,Influenza A virus H3N2 [3],45 µM
same,EC50,Influenza B virus [4],> 100 µM
same,EC50,Influenza A virus [5],35.1 µM
same,EC50,Influenza A virus H3N2 [6],53.9 µM
same,EC50,Influenza B virus [7],> 100 µM
same,MCC at 72 h,[8],> 100 µM
same,CC50,MDCK,> 100 µM
CCCCCCCCCCc1cn(C[C@H](O)[C@H]2OC(=O)C(OCc3ccccc3)=C2OCc2ccccc2)nn1,IC50,A549,6.75 µM
same,IC50,CFPAC-1,40.3 µM
same,IC50,HCT-116,28.8 µM
same,IC50,HeLa,22.9 µM
same,IC50,HepG2,12.2 µM
same,IC50,MCF7 [1],0.08 µM
same,IC50,SW-620,45.1 µM
same,IC50,HFF,> 100 µM
same,Activity,MCF7 [9],0%
same,Activity,MCF7 [10],1.68%
same,Activity,MCF7 [11],11.36%
same,Activity,MCF7 [12],13.4%
same,Activity,MCF7 [13],35.3%
same,Activity,MCF7 [14],8.76%
same,Activity,MCF7 [15],Active
same,Activity,MCF7 [16],Active
same,EC50,Cytomegalovirus [17],> 4 µM
same,EC50,Cytomegalovirus [18],> 4 µM
same,EC50,Human alphaherpesvirus 3 [19],10.7 µM
same,EC50,Human alphaherpesvirus 3 [20],7.76 µM
same,MCC at 72 h,[21],20 µM
same,Activity,Influenza A virus [2],inactive
same,Activity,Influenza A virus H3N2 [3],inactive
same,Activity,Influenza B virus [4],inactive
same,Activity,Influenza A virus [5],inactive
same,Activity,Influenza A virus H3N2 [6],inactive
same,Activity,Influenza B virus [7],inactive
same,Activity,Human alphaherpesvirus 1 [22],inactive
same,Activity,Human alphaherpesvirus 2,inactive
same,Activity,Human alphaherpesvirus 1 [23],inactive
same,Activity,Human adenovirus 2,inactive
same,Activity,Human coronavirus 229E,inactive
same,Activity,Coxsackievirus B4,inactive
same,Activity,Reovirus sp.,inactive
same,Activity,Sindbis virus,inactive
NC(=O)c1ncn([C@@H]2O[C@H](CO)[C@@H](O)[C@H]2O)n1 [RIBAVIRIN],MCC at 72 h,[21],> 250 µM
same,EC50,Influenza A virus [2],8.9 µM
same,EC50,Influenza A virus H3N2 [3],2.3 µM
same,EC50,Influenza B virus [4],5.6 µM
same,EC50,Influenza A virus [5],18.2 µM
same,EC50,Influenza A virus H3N2 [6],1.4 µM
same,EC50,Influenza B virus [7],4.6 µM
same,MCC at 72 h,[8],> 100 µM
same,CC50 at 72 h,[24],> 100 µM
